As usually defined, the CC50 is the concentration giving 50% cytotoxicity. A high value points to lower toxicity to the cells. What is called IC50 is the concentration needed to halve the response being measured. A low value points to higher potency.

The source made the active and inactive calls. No cut-off for these calls is given here. Some results are limits rather than exact numbers.

In one data set the test system is MDA-MB-231. In words: Cytotoxicity against human MDA-MB-231 cells expressing CXCR4 after 48 to 72 hrs by MTS assay. Type of data set: cell-based. The method, boiled down:
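MDA-MB-231 breast cancer cells (CXCR4-expressing) exposed to compound for 48 to 72 h; viability by MTS dye reduction (CellTiter 96 Aqueous non-radioactive proliferation assay), run per manufacturer's protocol.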

Data set [1] concerns the target T1, C-X-C chemokine receptor type 4 (Homo sapiens, UniProt P61073). In words: Inhibition of T-140 binding to CXCR4 (unknown origin) expressed in dog Cf2Th cells incubated for 30 mins prior to T-140 addition measured after 30 mins by fluorescence assay. Format: cell-based.
The target in data set [2] is T1, C-X-C chemokine receptor type 4. Briefly: Inhibition of anti-CXCR4 mAb-44716 binding to CXCR4 in human H9 cells at 1 uM incubated for 20 mins prior to mAbs-44716 addition measured after 1 hr by flow cytometric analysis. Format: cell-based. The method, boiled down: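 H9 cells held 20 min at 4°C with […] compound in PBS/BSA/azide. Anti-CXCR4 mAb 44716 or an isotype control (anti-ricin RAC18) then added to 1 μg/ml for 1 h at 4°C. Washed, stained with Alexa 488 anti-mouse IgG for 1 h at 4°C, then fixed in 2% paraformaldehyde. Flow cytometry on 10,000 events; % inhibition from median fluorescence intensity.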

The subject of data set [3] is Human immunodeficiency virus 1. Briefly: Antiviral activity against R5 tropic HIV1 infected in human TZM-bl cells. Format: functional, organism-based.
In data set [4] the target is T1, C-X-C chemokine receptor type 4. Briefly: Inhibition of anti-CXCR4 mAb-44708 binding to CXCR4 in human H9 cells at 3 uM incubated for 20 mins prior to mAb-44708 addition measured after 1 hr by flow cytometric analysis. Type of data set: cell-based. The method, boiled down:
(§1)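 H9 cells pre-incubated at 4°C with […] compound in PBS/BSA/azide, then stained with anti-CXCR4 mAb 12G5, 44708, 44716 or 44717 at 1 μg/ml for 1 h. Detection with Alexa 488 anti-mouse IgG, then 2% paraformaldehyde fixation. Flow cytometry on 10,000 events; % inhibition from median fluorescence intensity.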
On the technique in general: A flow cytometer gives signals particle by particle.

Data set [5] shares this target. Briefly: Inhibition of anti-CXCR4 mAb-44717 binding to CXCR4 in human H9 cells at 3 uM incubated for 20 mins prior to mAb-44717 addition measured after 1 hr by flow cytometric analysis. Format: cell-based. Put shortly: as §1
For data set [6] the target is unchanged. Briefly: Inhibition of anti-CXCR4 mAb-12G5 binding to CXCR4 in human H9 cells at 3 uM incubated for 20 mins prior to mAbs-12G5 addition measured after 1 hr by flow cytometric analysis. Type of data set: cell-based. The method, boiled down:
as §1

The target is the same in data set [7]. In words: Inhibition of anti-CXCR4 mAb-44716 binding to CXCR4 in human H9 cells at 3 uM incubated for 20 mins prior to mAbs-44716 addition measured after 1 hr by flow cytometric analysis. Format: cell-based. Put shortly:
as §1

Data set [8] has the same target. In words: Inhibition of anti-CXCR4 mAb-12G5 binding to CXCR4 in PHA-induced human T cells at 0.1 to 10 uM incubated for 20 mins prior to mAbs-12G5 addition measured after 1 hr by flow cytometric analysis. Type of data set: cell-based. Conditions: T-cell. The method, boiled down: (§2)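 H9 cells or primary PHA-induced T-cell blasts pre-incubated 20 min at 4°C with a range of compound concentrations in PBS/1% BSA/0.01% sodium azide. mAb 12G5 (anti-CXCR4) or Sim.2 (anti-CD4) then added to 1 μg/ml for 1 h at 4°C. Detection with Alexa Fluor 488 goat anti-mouse IgG at 2 μg/ml for 1 h, then 2% paraformaldehyde fixation. Flow cytometry on 10,000 events; % inhibition from median fluorescence intensity against no-drug and no-Ab controls.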

Data set [9] has the same target. In words: Inhibition of anti-CXCR4 mAb-12G5 binding to CXCR4 in human H9 cells at 0.1 to 10 uM incubated for 20 mins prior to mAbs-12G5 addition measured after 1 hr by flow cytometric analysis. Format: cell-based. The method, boiled down:
as §2

For data set [10], the system named is Human immunodeficiency virus 1. Briefly: Antiviral activity against X4 tropic HIV1 BZ-167 infected in human TZM-bl cells assessed as neutralization of viral infectivity at 50 to 100 nM incubated 1 hr prior to viral infection measured after 72 hrs by luciferase reporter gene assay. Format: functional, organism-based. On the technique in general: A reporter such as luciferase makes a cellular process visible.

Data set [11] concerns Human immunodeficiency virus 1. In words: Antiviral activity against X4 tropic HIV1 NL4-3 infected in human TZM-bl cells assessed as neutralization of viral infectivity at 50 to 100 nM incubated 1 hr prior to viral infection measured after 72 hrs by luciferase reporter gene assay. Format: functional, organism-based.
Data set [12] concerns Human immunodeficiency virus 1. In words: Antiviral activity against X4 tropic HIV1 isolate 92-UG-029 infected in human TZM-bl cells assessed as neutralization of viral infectivity at 50 to 100 nM incubated 1 hr prior to viral infection measured after 72 hrs by luciferase reporter gene assay. Type of data set: functional, organism-based.
Data set [13] concerns Human immunodeficiency virus 1. Briefly: Antiviral activity against X4 tropic HIV1 isolate 92-HT-599 infected in human TZM-bl cells assessed as neutralization of viral infectivity at 50 to 100 nM incubated 1 hr prior to viral infection measured after 72 hrs by luciferase reporter gene assay. Format: functional, organism-based.
The target in data set [14] is T-cell surface glycoprotein CD4 (Homo sapiens) (UniProt P01730). Briefly: Inhibition of anti-CD4 mAb sim-2 binding to CD4 in PHA-induced human T cells at 0.1 to 10 uM incubated for 20 mins prior to mAb sim-2 addition measured after 1 hr by flow cytometric analysis. Format: cell-based. The method, boiled down:
as §2

Data set [15] shares this target. In words: Inhibition of anti-CD4 mAb sim-2 binding to CD4 in human H9 cells at 0.1 to 10 uM incubated for 20 mins prior to mAb sim-2 addition measured after 1 hr by flow cytometric analysis. Type of data set: cell-based. Put shortly: as §2
The nature of data set [16]: Cytotoxicity against PHA-induced human T cells up to 4 uM after 72 hrs by MTS assay. Format: cell-based. The following applies: t-cell. The method, boiled down: (§3)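 Cultures of TZM-bl, H9, or PHA blasts exposed to compound at concentrations up to 4 μM; MTS dye reduction measured at 72 h.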
(In general: Tetrazolium dyes change colour on reduction, which living cells bring about.)

The subject of another data set is H9. In words: Cytotoxicity against human H9 cells up to 4 uM after 72 hrs by MTS assay. Format: cell-based. Conditions: h9, 72 h. Put shortly: as §3
Data set [17] is described as follows: Cytotoxicity against human TZM-bl cells up to 4 uM after 72 hrs by MTS assay. Type of data set: cell-based. The method, boiled down:
as §3

T1 sequence (P61073 whole entry): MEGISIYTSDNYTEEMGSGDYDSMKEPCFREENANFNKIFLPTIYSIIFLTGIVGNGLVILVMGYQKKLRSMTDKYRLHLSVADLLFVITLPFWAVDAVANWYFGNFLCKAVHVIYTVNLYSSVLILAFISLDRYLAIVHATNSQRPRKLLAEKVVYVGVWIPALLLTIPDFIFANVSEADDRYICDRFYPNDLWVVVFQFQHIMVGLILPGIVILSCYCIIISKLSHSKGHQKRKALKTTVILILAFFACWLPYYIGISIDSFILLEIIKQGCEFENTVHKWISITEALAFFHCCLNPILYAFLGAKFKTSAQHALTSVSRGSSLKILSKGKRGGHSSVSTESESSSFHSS

In the data set on MDA-MB-231, `N=C(NCCCN(CCCCN(CCCNC(=N)Nc1ccc2ccccc2c1)C(=N)Nc1ccc2ccccc2c1)C(=N)Nc1ccc2ccccc2c1)Nc1ccc2ccccc2c1` displayed a CC50 of 20 µM. The compound also showed an IC50 in data set [1] of 0.3 µM.
Turning to `N=C(NCCCNCCCCNCCCNC(=N)Nc1cccc2ccccc12)Nc1cccc2ccccc12`, the inhibition result in data set [2] is “Active”. In the data set with MDA-MB-231, it took 300 µM to reach half-maximal cytotoxicity (CC50). The compound further displayed a half-maximal inhibitory concentration (IC50) in [1] of 0.18 µM.
Take `N=C(NCCCCNCCCNC(=N)Nc1ccccc1)Nc1ccccc1`: the 50% cytotoxic concentration (CC50) in the data set on MDA-MB-231 is > 1000 µM. In data set [1], this compound returned an IC50 of 0.26 µM.
In turn, `NC(=NCCCCNCCCN=C(N)Nc1ccc2ccccc2c1)Nc1ccc2ccccc2c1` showed a half-maximal cytotoxic concentration (CC50) in the data set on MDA-MB-231 of 76 µM. Also, the IC50 in data set [1] came out at 0.062 µM.
For the compound `N=C(NCCCNCCCCN(CCCNC(=N)Nc1ccc2ccccc2c1)C(=N)Nc1ccc2ccccc2c1)Nc1ccc2ccccc2c1`, the outcome in [3] was inactive. Also, the inhibition result in [2] is “Active”.
In turn, `NC(=NCCCCN(CCCN=C(N)Nc1cccc2ccccc12)C(N)=Nc1cccc2ccccc12)Nc1cccc2ccccc12` displayed an IC50 in [1] of 0.11 µM.
With `NCCCNCCCCNCCCN`, the inhibition entry in [4], in [5], in data set [6], in data set [7], in data set [8] and in data set [9] was “inactive” each time.
`N=C(NCCCCNCCCNC(=N)Nc1cccc2ccccc12)Nc1cccc2ccccc12` showed a half-maximal cytotoxic concentration (CC50) in the data set with MDA-MB-231 of 120 µM. The IC50 in data set [1] stood at 0.22 µM.
Take `NC(=NCCCNCCCCN(CCCN=C(N)Nc1ccc2ccccc2c1)C(N)=Nc1ccc2ccccc2c1)Nc1ccc2ccccc2c1`: the cytotoxic concentration (CC50) with MDA-MB-231 was determined as 15 µM. Besides, the IC50 in [1] amounted to 0.093 µM.
The matching figures for `N=C(NCCCN(CCCCN(CCCNC(=N)Nc1cccc2ccccc12)C(=N)Nc1cccc2ccccc12)C(=N)Nc1cccc2ccccc12)Nc1cccc2ccccc12`: 7.3 µM and 0.38 µM.
Consider `N=C(NCCCCNCCCNC(=N)Nc1ccc2ccccc2c1)Nc1ccc2ccccc2c1`, for which the outcome in data set [3] was inactive.
Compound `N=C(Nc1ccccc1)N(CCCCN=C(N)Nc1ccccc1)CCCN=C(N)Nc1ccccc1` had a half-maximal cytotoxic concentration (CC50) in the data set on MDA-MB-231 of 510 µM. For the same compound, the half-inhibitory concentration (IC50) in [1] came out at 0.28 µM.
Consider `N=C(NCCCNCCCCNCCCNC(=N)Nc1ccc2ccccc2c1)Nc1ccc2ccccc2c1`, for which the outcome in data set [3] was inactive. For the same compound, in data set [2], the inhibition entry is “Active”. The CC50 in the data set with MDA-MB-231 was found to be 17 µM. The same compound yielded an IC50 in data set [1] of 0.11 µM.
`N=C(Nc1ccccc1)N(CCCCN(CCCN=C(N)Nc1ccccc1)C(N)=Nc1ccccc1)CCCNC(N)=Nc1ccccc1`: the cytotoxic concentration (CC50) in the data set on MDA-MB-231 was > 100 µM. Further, in data set [1], the IC50 was 0.51 µM.
For the compound `N=C(NCCCNCCCCN(CCCNC(=N)Nc1cccc2ccccc12)C(=N)Nc1cccc2ccccc12)Nc1cccc2ccccc12`, in data set [3], the result was inactive. The result in data set [10], in [11], in data set [12] and in data set [13] was Active. Further, the inhibition result in data set [4], in data set [5], in [6], in [7], in data set [8] and in data set [9] was “Active” each time. Further, the inhibition entry in [2] is “Active”. In addition, the inhibition result in [14] and in data set [15] was “inactive” each time. In addition, the Activity result (in [16]; with H9; in data set [17]) was “Non-toxic” throughout. It took 18 µM to reach half-maximal cytotoxicity in the data set with MDA-MB-231 (CC50). Moreover, the IC50 in [1] is 0.04 µM.
For `N=C(NCCCCN(CCCNC(=N)Nc1ccc2ccccc2c1)C(=N)Nc1ccc2ccccc2c1)Nc1ccc2ccccc2c1`, the IC50 in data set [1] is 0.19 µM.

(Values after ChEMBL document CHEMBL2346661, “Improved guanide compounds which bind the CXCR4 co-receptor and inhibit HIV-1 infection” (Bioorg Med Chem Lett, 2013).)
